Shown are actives, neighbours in structure and some others; about 1.2% of the full set was active somewhere.
Dynein transport = blocks dynein driven cargo transport along microtubules | 0.47% of 220,000 active | z-score, hits read low | 3617.4 mouse cells, GR-EGFP nuclear translocation imaging; test concentration mostly 20 µM; stimulated with dexamethasone, 1 µM; stronger effect = lower value | AID 1381;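 active means plate z-score of nuclear minus cytoplasmic receptor signal below a set negative limit, without overly bright fluorescence or cell loss, cut at about -3.5 in these data, passing the limit was not always enough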;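 further: z-score of nuclear minus cytoplasmic ring GR-EGFP intensity difference per well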
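Buffer or medium: tet-free medium with charcoal-stripped serum / Also added: dexamethasone agonist, 1.0 µM final, for 30 min / Timing: induction 48 h, compound 1 h, agonist 30 min / Measured by: high-content fluorescence imaging after fixation / Read-out: nuclear-to-cytoplasmic GR-EGFP distribution per well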
Autophagy HCS = autophagy modulation, high-content screen | MEF GFP-LC3 puncta imaging; test concentration mostly 10 µM | calls only at 10 µM (by protocol) | 0.98% of 190,000 active;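 active means percentage of spot-positive cells more than 3 SD above its plate mean, without a fluorescence outlier flag or 80% toxicity; inconclusive means no clear call, values can overlap the other calls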
HSV augment = increases HSV replication in cells; HSV replication augmentation in cells, fold increase; maximum fold increase; 0.005% of 220,000 active; in the data active means maximum fold increase above about 1.5; inconclusive means no clear call, values can overlap the other calls; tested in PC3 cells
TbHK1 inh = T. brucei hexokinase 1 inhibition | recombinant TbHK1, G6PDH-coupled NADH A340 | inhibition, % at 10 µM | 0.11% of 220,000 active;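 active means inhibition of 50% or more in the single-dose primary screen; inactive means inhibition below 50%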
PERK inhibitor = human PERK inhibition, primary cell-based screen. Q9NZJ5. CHO PERK-DD fusion, SEAP luminescence translation reporter. inhibition, % at 5.6 µM. 0.17% of 220,000 active. AID 1416;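 active means inhibition above the mean inhibition of all tested compounds plus 3 SD, set separately per screening campaign, cut at about 2.9% in these data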;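 further: PERK kinase domain activated by AP20187 dimerizer at 100 nM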
HKDC1 inhibitor = HKDC1 (human) hexokinase inhibition. 0.16% of 340,000 active. recombinant HKDC1, G6PDH/diaphorase resazurin coupled fluorescence. inhibition, % at 20 µM. Q2TB90. AID 493160;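 active means inhibition above about 35% when tested at 20 µM, limit read from the data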
Target sequence (Q2TB90 whole entry, looked up): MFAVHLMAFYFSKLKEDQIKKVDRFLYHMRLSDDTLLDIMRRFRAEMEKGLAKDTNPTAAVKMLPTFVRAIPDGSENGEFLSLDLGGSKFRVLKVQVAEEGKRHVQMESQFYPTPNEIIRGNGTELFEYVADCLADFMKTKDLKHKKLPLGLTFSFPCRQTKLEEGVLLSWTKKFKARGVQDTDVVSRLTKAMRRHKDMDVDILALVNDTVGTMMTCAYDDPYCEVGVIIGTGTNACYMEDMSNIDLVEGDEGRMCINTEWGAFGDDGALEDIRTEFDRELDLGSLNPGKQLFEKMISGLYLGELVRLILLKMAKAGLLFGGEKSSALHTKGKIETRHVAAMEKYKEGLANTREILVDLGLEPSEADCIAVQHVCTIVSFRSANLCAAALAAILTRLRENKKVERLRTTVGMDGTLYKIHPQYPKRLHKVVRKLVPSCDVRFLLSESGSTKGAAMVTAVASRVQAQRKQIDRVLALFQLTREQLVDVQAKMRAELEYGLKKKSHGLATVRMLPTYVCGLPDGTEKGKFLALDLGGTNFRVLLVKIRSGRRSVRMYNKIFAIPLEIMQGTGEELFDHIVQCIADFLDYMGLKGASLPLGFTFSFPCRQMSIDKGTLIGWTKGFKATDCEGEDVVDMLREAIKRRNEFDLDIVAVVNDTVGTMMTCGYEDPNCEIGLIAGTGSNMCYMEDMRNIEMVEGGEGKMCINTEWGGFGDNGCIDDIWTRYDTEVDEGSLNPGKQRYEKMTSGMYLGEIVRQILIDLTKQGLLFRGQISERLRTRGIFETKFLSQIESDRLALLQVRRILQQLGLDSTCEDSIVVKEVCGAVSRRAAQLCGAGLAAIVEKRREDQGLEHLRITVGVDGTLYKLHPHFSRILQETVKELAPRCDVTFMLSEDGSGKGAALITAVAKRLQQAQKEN
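Test system: recombinant HKDC1 (HK5) hexokinase enzyme, produced in-house / Doses: 20 µM test compound, 1% DMSO / Timing: 90 min, room temperature / Detection: G6PDH/diaphorase-coupled fluorescence, 1 mM NADP, 100 µM resazurin, 525/613 nm / Control set: DMSO wells with and without enzyme mix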
Dynein inh conf = dynein cargo transport inhibition, confirmation. 3617.4 GR-EGFP nuclear translocation imaging, dexamethasone-induced. shares compounds with Dynein transport. 69% of 1,000 active. calls only at 20 µM;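 active means inhibition of receptor movement into the nucleus at or above a set limit in both runs, with normal cell brightness and cell count; inconclusive means limit reached in only one run, brightness and count normal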;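 further: dexamethasone at 1 µM final in well for 30 min; nuclear minus cytoplasmic GR-EGFP mean intensity difference in channel 2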
A number is an active result; 0 = inactive; ? = inconclusive; - = not tested or not shown; + = active, no number.

SMILES | Dynein transport | Autophagy HCS | HSV augment | TbHK1 inh | PERK inhibitor | HKDC1 inhibitor | Dynein inh conf
Cc1cc(C)c(C)c(S(=O)(=O)ON2C(=O)c3ccccc3C2=O)c1C | -4.32 | 0 | 0 | 0 | 0 | 0 | +
COC(CNC(=O)C(=O)Nc1cc2c3c(c1)CCN3C(=O)CC2)OC | - | - | - | - | - | 0 | -
CCCc1cc(=O)n2nc(N3CCC(C(=O)Nc4cccc(C(C)=O)c4)CC3)sc2n1 | - | - | - | - | - | 0 | -
O=c1c(Cl)c(Cl)cnn1-c1ccccc1 | -4.6 | 0 | 0 | 0 | 0 | 0 | +
CC(C)(C)NC(=S)N/N=C\c1ccc(-c2ccc([N+](=O)[O-])cc2)o1 | 0 | - | 0 | 0 | 0 | 0 | 0
Cc1nc2c(ccc3nc(NC(=O)c4ccc(S(=O)(=O)N(C)C)cc4)sc32)s1 | -4.13 | 0 | 0 | 0 | 0 | 0 | 0
CCOn1c(=O)c(-c2ccc(OC)c(OC)c2)[n+]([O-])c2ccccc21 | -3.74 | 0 | 0 | 0 | 0 | 0 | 0
COc1ccccc1C(C[N+](=O)[O-])c1c(N)n(C)c(=O)n(C)c1=O (configuration not stated) | -3.5 | - | 0 | 0 | 0 | 0 | ?
Cc1ccc(Cn2cc(/C=N/Nc3ccc([N+](=O)[O-])cn3)c3ccccc32)cc1 | 0 | + | ? | 0 | 0 | 0 | +
CCN(C(=O)c1coc(=O)c(Br)c1)c1ccc2c(c1)OCO2 | -4.78 | 0 | 0 | 0 | 0 | 0 | +
COc1cc(/C=C/c2cccc[n+]2C)ccc1OCC(=O)Nc1ccccc1C | - | - | - | - | - | 0 | -
CC(=O)Nc1nc2ccccc2n1Cc1ccccc1 | 0 | 0 | 0 | 0 | 0 | 0 | -
O=c1c(Cl)c(Cl)cnn1Cc1ccccc1Cl | -3.9 | 0 | - | 0 | 0 | 0 | +
CCn1c(=O)c2c(nc(SCC(=O)N3CCC(C)CC3)n2C)n(C)c1=O | - | - | - | - | - | 0 | -
N#Cc1cnn2c(-c3cccc([N+](=O)[O-])c3)ccnc12 | - | - | - | - | - | 0 | -
O=[N+]([O-])c1ccc(N2CCN(c3ccc(Cl)nn3)CC2)cc1NC1CC1 | 0 | 0 | 0 | 0 | 0 | 0 | 0
CN(Cc1ccc(C(C)(C)C)cc1)C(=O)c1ccc2c(c1)OCO2 | - | - | - | - | - | 0 | -
Cc1sc(NC(=O)c2sc3nc4c(C)cccc4cc3c2N)c(C#N)c1C | 0 | + | 0 | 0 | 0 | 0 | +
O=[N+]([O-])c1ccccc1S(=O)(=O)Nc1cccc(-c2ccc3nncn3n2)c1 | - | - | - | - | - | 0 | -
O=C(/C=C/c1ccccn1)c1cc(Br)ccc1O | -4.82 | - | 0 | 0 | 0 | 0 | +
O=c1c2ccccc2sn1-c1ccc(S(=O)(=O)N2CCCCC2)cc1 | 0 | 0 | 0 | 0 | 0 | 0 | -
O=C(NCc1cccc2[nH]ccc12)C1CCC(=O)N(CCc2ccc(Cl)cc2)C1 (configuration not stated) | - | - | - | - | - | 0 | -
C=CCN1C(=O)/C(=C2/Sc3ccc(OC)cc3N2C)SC1=Nc1ccccc1 | 0 | 0 | 0 | 0 | 0 | 0 | -
CC(=O)Nc1ccc(SC[C@H](c2ccccc2)N2CCN(CCc3ccccc3)CCC2=O)cc1 | -4.7 | - | 0 | 0 | - | - | 0
N#Cc1cccc(N=c2ssnc2Cl)c1 | 0 | 0 | 0 | 0 | 0 | 0 | +
SMILES | Dynein transport | Autophagy HCS | HSV augment | TbHK1 inh | PERK inhibitor | HKDC1 inhibitor | Dynein inh conf
CCCCCCC(=O)Nc1ccc(C(=O)N/N=C/c2cccnc2)cc1 | 0 | 0 | 0 | 0 | 0 | 0 | -
O=C(COc1ccc(Cl)cc1)NCCS(=O)(=O)N1CCN(c2ccccc2F)CC1 | - | - | - | - | - | 0 | -
Cc1cccc2cc3c(N)c(C(=O)N4CCc5ccccc54)sc3nc12 | 0 | + | 0 | 0 | 0 | 0 | 0
CCOc1nc(C#N)nc(N2CCCCC2)n1 | -3.5 | 0 | - | 0 | 0 | 0 | +
Cc1ccc(CCNC(=O)c2sc3nc4n(c(=O)c3c2C)CCC4)cc1 | - | - | - | - | - | 0 | -
Cc1[nH]c2ccccc2c1CN1CCc2ccccc2C1 | -3.83 | 0 | 0 | 0 | 0 | 0 | 0
Cc1noc(C)c1CSCC(=O)Nc1cccc(C(F)(F)F)c1 | - | - | - | - | - | 0 | -
O=C(NCc1ccc(Cl)cc1)c1cc(S(=O)(=O)N2CCCCC2)c[nH]1 | - | - | - | - | - | 0 | -
CC(C)N=C(N)N=C(N)Nc1ccc(Cl)cc1 | - | - | - | - | - | 0 | -
O=c1c(Cl)c(Cl)cnn1Cc1nnc(-c2ccc(Cl)cc2)o1 | -4.8 | 0 | 0 | 0 | 0 | 0 | +
O=C(O)CCN1C(=O)/C(=C\c2ccc(-c3nc4ccccc4s3)o2)SC1=S | 0 | 0 | ? | 0 | 0 | 0 | 0
COc1cccc2sc(Nc3nnc(-c4ccc(F)cc4)o3)nc12 | 0 | 0 | 0 | 0 | 0 | 0 | -
CCn1cc(Cl)c(C(=O)NNC(=O)CCn2ccc([N+](=O)[O-])n2)n1 | - | - | - | - | - | 0 | -
N#CC(C(=O)NCCc1ccccc1)c1nc2ccccc2nc1N1CCOCC1 (configuration not stated) | 0 | 0 | 0 | 0 | 0 | 0 | -
CCC(C(=O)N1CCCCCC1)n1nc(C)n2c(cc3occc32)c1=O (configuration not stated) | - | - | - | - | - | 0 | -
Cc1ccc(-c2csc3nc(C)n(-n4c(C)ccc4C)c(=O)c23)o1 | -4 | 0 | 0 | 0 | 0 | 0 | 0
CCC1(C)CC2(CCCN(CCC(=O)c3ccccc3)C2)CCO1 (configuration not stated) | -3.75 | 0 | 0 | 0 | 0 | 0 | 0
COc1ccc(Nc2ccccc2N)cc1 | -5.13 | 0 | ? | 0 | 0 | 0 | 0
CCCCNc1ccc2c3c(cccc13)C(=O)N(CCCC)C2=O | -6.1 | - | - | 0 | 0 | 0 | +
O=S(=O)(c1cnc(Cl)c(Br)c1)N1CCc2ccccc21 | -4.7 | - | 0 | 0 | 0 | 0 | +
NC(=O)c1ccc(NC(=O)CSC2=Nc3ccccc3C3CC=NN23)cc1 (configuration not stated) | -4.17 | 0 | 0 | 0 | 0 | 0 | 0
COc1ccc(C(C)(C)C)cc1NC(=O)COC(=O)CN1C(=O)NC2(CCCCC2C)C1=O (configuration not stated) | - | - | - | - | - | 0 | -
Cc1ccc(C(C[N+](=O)[O-])n2nc(C)cc2C)cc1 (configuration not stated) | -5.31 | 0 | 0 | 0 | 0 | 0 | 0
O=C(COC(=O)CNC(=O)c1ccc(Cl)cc1Cl)NC1CCCCCCC1 | - | - | - | - | - | 0 | -
CCOc1ccc2nc(SC3CC(=O)N(c4ccc(OC)cc4OC)C3=O)sc2c1 (configuration not stated) | -4.9 | 0 | 0 | 0 | 0 | 0 | +
O=C(c1ccc(Cl)cc1)c1c[nH]c(C(=O)C(Cl)(Cl)Cl)c1 | -3.7 | 0 | 0 | 0 | 0 | 0 | +
Cc1nc2ccccc2n1/N=C/c1ccc([N+](=O)[O-])o1 | 0 | 0 | 0 | 0 | 0 | 0 | -
CC(C)(C)c1ccc(C(=O)NC(=O)CSc2n[nH]c(N)n2)cc1 | - | - | - | - | - | 0 | -
CC(=O)N1/C(=C/c2ccc(N(C)C)cc2)C(=O)c2ccccc21 | -5.8 | 0 | 0 | 0 | 0 | 0 | +
O=C(COc1ccc2ccccc2c1)N[C@@H](C(=O)O)c1ccc(O)cc1 | - | - | - | - | - | 0 | -

Screening results deposited in PubChem by several laboratories.
